The source made the active and inactive calls.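 How the source made its calls, unless noted: active means NADPH fluorescence slope more negative than the mean of all samples by about 3 SD, 99.7% confidence; inactive means the rest.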
How the values were obtained:
[1] = inhibitors of TNFa-induced NFkB p65 translocation, primary screen, imaging, HUVEC, MLSMR starter and 10KST1 sets (AID 438;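 active means inhibition above 20% together with a positive visual image hit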;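 further: compound added about 3h40 before a 20 min TNFalpha stimulation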;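 on inhibition: signal is the nuclear over cytoplasmic p65 intensity ratio per well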); conditions: HUVEC TNFa-induced p65 nuclear translocation; cell count: measured here: nuclei count (cytotoxicity indicator), at 2.08 µM; inhibition: at 2 µM, stronger effect = higher value, 0% TNFa-plus-vehicle, 100% no-TNFa wells
[2] = reduction of polyQ htt aggregates in cells – imaging, exon1htt(103Q)mCFP cells, high-content imaging, primary screen (AID 483;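 active means visual image review flags a hit and inhibition of aggregation exceeds 20%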;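 further: compound exposure lasted 3 days before fixation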;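 on nuclei count: percent of the per-plate median nuclei count of sample wells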); conditions: exon1htt(103Q)mCFP cell line, aggregate imaging, at 2 µM; inhibition of aggregation: stronger effect = higher value; nuclei count: measured here: cell count, toxicity
[3] = endothelial E-selectin expression blockers – imaging, HUVEC, immunofluorescence, MLSMR starter and 10KST1 sets, primary screen (AID 487;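 active means visually confirmed hit in the image check and inhibition above 20%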;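 on inhibition: signal is fraction of cell area covered by stained E-selectin grains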;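 on nuclei count: 100% = median nuclei count of all wells on the same plate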); conditions: HUVEC TNFalpha-induced E-selectin immunofluorescence imaging, at 2 µM; inhibition: stronger effect = higher value; nuclei count: measured here: cell number, toxicity
[4] = target: Voltage-gated potassium channel subunit beta-2 (Rattus norvegicus) (UniProt P62483); assay: inhibitors of rat Kvbeta2 reductase activity – biochemical, NADPH fluorescence, primary screen (AID 622;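 active means fluorescence slope higher than the sample average by over 3 SD, cut at about -0.22 in these data, passing the limit was not always enough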;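 further: slope of raw intensity against log time taken from 70 to 1610 s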); conditions: recombinant KvBeta, 4-cyanobenzaldehyde reduction, at 10 µM, stronger effect = higher value
Sequence of Voltage-gated potassium channel subunit beta-2 (Rattus norvegicus) (P62483 whole entry, looked up): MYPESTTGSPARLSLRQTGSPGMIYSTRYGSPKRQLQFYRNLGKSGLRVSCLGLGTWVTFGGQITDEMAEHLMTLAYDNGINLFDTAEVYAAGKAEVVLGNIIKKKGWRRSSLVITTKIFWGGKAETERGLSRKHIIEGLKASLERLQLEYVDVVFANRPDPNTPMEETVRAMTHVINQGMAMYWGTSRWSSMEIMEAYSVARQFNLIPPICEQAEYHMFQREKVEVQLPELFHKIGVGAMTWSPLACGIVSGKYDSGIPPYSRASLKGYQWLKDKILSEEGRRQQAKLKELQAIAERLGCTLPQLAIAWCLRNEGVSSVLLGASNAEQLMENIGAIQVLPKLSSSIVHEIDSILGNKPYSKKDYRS

[5] = target: Voltage-gated potassium channel subunit beta-2 (Rattus norvegicus) (UniProt P62483); assay: enhancers of rat Kvbeta2 NADPH turnover – biochemical, NADPH fluorescence, primary screen (AID 623); conditions: Recombinant KvBeta, NADPH fluorescence decrease slope, 10 min; at 10 µM; stronger effect = lower value;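 further: fluorescence intensity change per second fitted from 20 to 320 s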
[6] = target: Alpha-2C adrenergic receptor (Homo sapiens) (UniProt P18825); assay: compounds altering alpha2C-coupled GIRK flux – cell-based, HEK293 alpha2C/GIRK1/2, thallium flux, primary screen (AID 624;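 active means fluorescence slope after compound addition differing from the mean of all screened samples at 99.7% confidence, in either direction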;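 further: slope of fluorescence ratio to pre-addition baseline per second over 15 to 24 s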); conditions: thallium flux BTC fluorescence, at 10 µM, actives lie on both sides
Sequence of Alpha-2C adrenergic receptor (Homo sapiens) (P18825 whole entry, looked up): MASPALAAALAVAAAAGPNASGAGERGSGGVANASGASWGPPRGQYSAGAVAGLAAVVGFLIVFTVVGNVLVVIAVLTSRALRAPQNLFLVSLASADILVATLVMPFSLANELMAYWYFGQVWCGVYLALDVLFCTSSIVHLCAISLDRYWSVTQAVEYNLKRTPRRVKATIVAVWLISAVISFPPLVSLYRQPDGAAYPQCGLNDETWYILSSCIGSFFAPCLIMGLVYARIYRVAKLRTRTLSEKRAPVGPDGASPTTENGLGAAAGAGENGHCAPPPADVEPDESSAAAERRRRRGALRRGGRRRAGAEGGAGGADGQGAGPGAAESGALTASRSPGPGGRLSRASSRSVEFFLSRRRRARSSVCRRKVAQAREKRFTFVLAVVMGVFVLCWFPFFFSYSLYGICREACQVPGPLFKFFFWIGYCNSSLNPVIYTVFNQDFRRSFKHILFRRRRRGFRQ

[7] = inhibitors of larval lipid processing in zebrafish, primary screen, whole organism, PED6 fluorescence, gall bladder and intestine (AID 686;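 active means a full or partial loss of lipid-probe fluorescence in the fish gall bladder, intestine or both, judged by eye; inactive means no fluorescence loss, or compound toxic to the fish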;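 further: larvae 5 to 7 days old with five fish per well; signal comes from phospholipase A2 cleavage of quenched PED6 carried via bile; overnight exposure to compound and PED6 before scoring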); conditions: Zebrafish larvae PED6 lipid processing, fluorescence scoring; screened at 20 µM (by protocol)
Summary of the method: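 system = live zebrafish larvae aged 5-7 days, whole organism | probe or stimulus = ingested quenched lipid PED6 at 100 nM | doses = 20 µM single dose | timing = overnight exposure | detection = fluorescence microscopy with visual scoring of gall bladder and intestine | read-out = visual per-well fluorescence inhibition score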

[8] = blockers of RIG-like receptor reporter activation – cell-based, Sendai virus stimulus, luciferase, 10K MLSCN set, TLR/RLR signaling modifier project, primary screen (AID 602276;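 active means inhibition at or above 50% at 10 µM; inactive means inhibition below 50%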;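 further: firefly luciferase from ISG56 promoter only with Renilla not read in this screen; 0% = Sendai virus plus DMSO and 100% = medium plus DMSO without virus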); conditions: HEK293 RL24 IRF3 luciferase reporter, at 10 µM, stronger effect = higher value
[9] = TLR3 IRF3 reporter activation blockers – cell-based, poly I:C stimulus, luciferase, 10K MLSCN set, primary screen (AID 602277;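 active means inhibition of the reporter signal at or above 50%; inactive means inhibition below 50%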); conditions: HEK293-TLR3 RL24 IRF3 luciferase reporter, at 10 µM, stronger effect = higher value

Compound: Cc1ccc(NC(=O)COC(=O)c2ccn(C)n2)cc1
- cell count [1]: 521
- inhibition [1]: -2.1% (inactive)
- inhibition of aggregation [2]: -15.4% (inactive)
- nuclei count [2]: 89.1%
- inhibition [3]: -28.3% (inactive)
- nuclei count [3]: 109%
- fluorescence slope [4]: -0.39 (inactive)
- NADPH fluorescence slope [5]: 1.1e-05 (inactive)
- slope [6]: 0.0046 (inactive)
- outcome [7]: inactive
- inhibition [8]: 17.1% (inactive)
- inhibition [9]: 22.3% (inactive)

Compound: c1ccc(-c2nnc(SCc3nc4ccccc4[nH]3)o2)cc1
- cell count [1]: 285
- inhibition [1]: 8.2% (inactive)
- inhibition of aggregation [2]: -3.4% (inactive)
- nuclei count [2]: 94.1%
- inhibition [3]: 34.3% (inactive)
- nuclei count [3]: 87.8%
- fluorescence slope [4]: -0.304 (inactive)
- NADPH fluorescence slope [5]: -1.4e-05 (inactive)
- slope [6]: 0.00613 (inactive)
- outcome [7]: inactive
- inhibition [8]: 12.6% (inactive)
- inhibition [9]: -7.21% (inactive)

Compound: Cc1ccc(-n2c(C)cc3c2CCCC3=O)cc1
- cell count [1]: 313
- inhibition [1]: 2.4% (inactive)
- inhibition of aggregation [2]: -9.3% (inactive)
- nuclei count [2]: 88.9%
- inhibition [3]: -29.8% (inactive)
- nuclei count [3]: 118%
- fluorescence slope [4]: -0.366 (inactive)
- NADPH fluorescence slope [5]: -7.7e-05 (inactive)
- slope [6]: 0.00516 (inactive)
- outcome [7]: inactive
- inhibition [8]: 5.45% (inactive)
- inhibition [9]: 8.48% (inactive)

Compound: Cc1cc(C)nc(-n2nc(C)cc2NC(=O)c2ccc(Br)o2)n1
- cell count [1]: 442
- inhibition [1]: -7.3% (inactive)
- inhibition of aggregation [2]: 18.7% (inactive)
- nuclei count [2]: 90.1%
- inhibition [3]: 21.7% (inactive)
- nuclei count [3]: 105%
- fluorescence slope [4]: -0.374 (inactive)
- NADPH fluorescence slope [5]: -5.8e-05 (inactive)
- slope [6]: 0.00507 (inactive)
- outcome [7]: inactive
- inhibition [8]: -4.98% (inactive)
- inhibition [9]: 20.1% (inactive)

Compound: O=C(Nc1ccc2oc(=O)ccc2c1)c1cccnc1
- cell count [1]: 423
- inhibition [1]: 7.5% (inactive)
- inhibition of aggregation [2]: 4% (inactive)
- nuclei count [2]: 90.8%
- inhibition [3]: 1.2% (inactive)
- nuclei count [3]: 91.9%
- fluorescence slope [4]: -0.434 (inactive)
- NADPH fluorescence slope [5]: -8.3e-06 (inactive)
- slope [6]: 0.00437 (inactive)
- outcome [7]: inactive
- inhibition [8]: 6.9% (inactive)
- inhibition [9]: 0.246% (inactive)

Compound: O=C(CSc1nnc(Cc2ccccc2)n1-c1cccc(Cl)c1)N1CCOCC1
- cell count [1]: 352
- inhibition [1]: 10.5% (inactive)
- inhibition of aggregation [2]: -18.8% (inactive)
- nuclei count [2]: 85.8%
- inhibition [3]: -207% (inactive)
- nuclei count [3]: 119%
- fluorescence slope [4]: -0.4 (inactive)
- NADPH fluorescence slope [5]: -4.5e-05 (inactive)
- slope [6]: 0.00585 (inactive)
- outcome [7]: inactive
- inhibition [8]: -1.07% (inactive)
- inhibition [9]: 9.14% (inactive)

Compound: CCOC(=O)C1CCCN(C(=O)Cc2ccc(OC)c(OC)c2)C1 (stereo unspecified)
- cell count [1]: 705
- inhibition [1]: 2.6% (inactive)
- inhibition of aggregation [2]: 2.1% (inactive)
- nuclei count [2]: 100%
- inhibition [3]: -124% (inactive)
- nuclei count [3]: 104%
- fluorescence slope [4]: -0.443 (inactive)
- NADPH fluorescence slope [5]: -4.9e-05 (inactive)
- slope [6]: 0.00479 (inactive)
- outcome [7]: inactive
- inhibition [8]: 18.6% (inactive)
- inhibition [9]: 17.7% (inactive)

Compound: COC(=O)Cc1cc(=O)n(-c2ccccc2)[nH]1
- cell count [1]: 435
- inhibition [1]: 3.1% (inactive)
- inhibition of aggregation [2]: -18.2% (inactive)
- nuclei count [2]: 106%
- inhibition [3]: -67.7% (inactive)
- nuclei count [3]: 111%
- fluorescence slope [4]: -0.379 (inactive)
- NADPH fluorescence slope [5]: -1.8e-05 (inactive)
- slope [6]: 0.00454 (inactive)
- outcome [7]: inactive
- inhibition [8]: 17.9% (inactive)
- inhibition [9]: 21.3% (inactive)

Compound: O=C(O)C(c1ccccc1)N1CCCC1 (stereo unspecified)
- cell count [1]: 643
- inhibition [1]: 3.4% (inactive)
- inhibition of aggregation [2]: -1.7% (inactive)
- nuclei count [2]: 108%
- inhibition [3]: -110% (inactive)
- nuclei count [3]: 104%
- fluorescence slope [4]: -0.291 (inactive)
- NADPH fluorescence slope [5]: -6.9e-06 (inactive)
- slope [6]: 0.00482 (inactive)
- outcome [7]: inactive
- inhibition [8]: 13% (inactive)
- inhibition [9]: 8.7% (inactive)

Compound: Cc1nn(Cc2ccccc2)c(C)c1NC(=O)c1cc(-c2ccco2)on1
- cell count [1]: 408
- inhibition [1]: -8.1% (inactive)
- inhibition of aggregation [2]: -15.5% (inactive)
- nuclei count [2]: 101%
- inhibition [3]: -15.3% (inactive)
- nuclei count [3]: 101%
- fluorescence slope [4]: -0.347 (inactive)
- NADPH fluorescence slope [5]: -6.8e-06 (inactive)
- slope [6]: 0.00588 (inactive)
- outcome [7]: inactive
- inhibition [8]: 9.89% (inactive)
- inhibition [9]: 12.8% (inactive)

Compound: Cc1ccc(-c2nn(-c3ccccc3)cc2/C=C(\C#N)c2cccc(C#N)c2)o1
- cell count [1]: 264
- inhibition [1]: -9.3% (inactive)
- inhibition of aggregation [2]: -10% (inactive)
- nuclei count [2]: 97.5%
- inhibition [3]: 3.9% (inactive)
- nuclei count [3]: 84.1%
- fluorescence slope [4]: -0.273 (inactive)
- NADPH fluorescence slope [5]: -2.6e-05 (inactive)
- slope [6]: 0.0087 (active)
- outcome [7]: inactive
- inhibition [8]: 13.8% (inactive)
- inhibition [9]: 5.01% (inactive)

Compound: O=C(NCCC1=CCCCC1)C1CCN(S(=O)(=O)c2cnc[nH]2)CC1
- cell count [1]: 472
- inhibition [1]: 4.5% (inactive)
- inhibition of aggregation [2]: -8.6% (inactive)
- nuclei count [2]: 93.1%
- inhibition [3]: -36.1% (inactive)
- nuclei count [3]: 117%
- fluorescence slope [4]: -0.367 (inactive)
- NADPH fluorescence slope [5]: -4.7e-05 (inactive)
- slope [6]: 0.0051 (inactive)
- outcome [7]: inactive
- inhibition [8]: 13.7% (inactive)
- inhibition [9]: 18.8% (inactive)

Compound: O=C(NC1CCS(=O)(=O)C1)OC1CCCCC1 (stereo unspecified)
- cell count [1]: 419
- inhibition [1]: -1.2% (inactive)
- inhibition of aggregation [2]: 2% (inactive)
- nuclei count [2]: 111%
- inhibition [3]: -91.7% (inactive)
- nuclei count [3]: 105%
- fluorescence slope [4]: -0.468 (inactive)
- NADPH fluorescence slope [5]: -5.2e-05 (inactive)
- slope [6]: 0.0056 (inactive)
- outcome [7]: inactive
- inhibition [8]: 10.9% (inactive)
- inhibition [9]: 3.54% (inactive)

Reference: PubChem BioAssay
